ChEMBL document CHEMBL1137201, “A virtual screening approach to finding novel and potent antagonists at the melanin-concentrating hormone 1 receptor” (J Med Chem, 2004)
pIC50, pKi: −log10 of the molar value.

How the values were obtained:
Assay type in all cases: cell-based
[1] = target: T1, Melanin-concentrating hormone receptor 1 (Homo sapiens, UniProt Q99705); test: Inhibition of Melanin-concentrating hormone 1 receptor expressed in CHO cells
[2] = target: T1, Melanin-concentrating hormone receptor 1; test: (§1) Binding affinity for Melanin-concentrating hormone 1 receptor expressed in CHO cells
In short: (§2)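 Scintillation proximity binding: CHO membranes (5 μg) overexpressing MCH-1R with wheat germ agglutinin SPA beads and 0.4 nM 125I-[Phe13,Tyr19]-MCH, 1 h at room temperature. Nonspecific binding was taken with 1 μM MCH. Bound label was scintillation-counted. IC50 came from six-point semilog concentration–response curves.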

[3] = target: T1, Melanin-concentrating hormone receptor 1; test: Percent inhibition of Melanin-concentrating hormone 1 receptor expressed in CHO cells at 10 uM
In short: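 Same SPA radioligand binding setup: CHO MCH-1R membranes with 0.4 nM 125I-[Phe13,Tyr19]-MCH and WGA beads, 1 h at room temperature, 1 μM MCH for nonspecific binding. Compounds were screened at a single 10 μM concentration, and actives were retested in duplicate at 10 μM. Read-out is percent inhibition of specific binding.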

[4] = target: T1, Melanin-concentrating hormone receptor 1; test: as §1; in short: as §2; remark: listed apart in the source

T1 sequence (Q99705 whole entry): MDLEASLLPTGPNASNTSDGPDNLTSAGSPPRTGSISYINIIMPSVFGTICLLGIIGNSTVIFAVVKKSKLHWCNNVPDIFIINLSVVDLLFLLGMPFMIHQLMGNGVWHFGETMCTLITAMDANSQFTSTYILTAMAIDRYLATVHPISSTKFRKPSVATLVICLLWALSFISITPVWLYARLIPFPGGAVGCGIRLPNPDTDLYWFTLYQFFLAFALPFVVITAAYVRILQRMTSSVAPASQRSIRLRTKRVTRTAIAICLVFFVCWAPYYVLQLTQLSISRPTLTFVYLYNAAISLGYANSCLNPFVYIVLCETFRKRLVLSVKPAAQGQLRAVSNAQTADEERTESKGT

Structure (SMILES) | pIC50 [1] | also measured
CCN1CCN(c2cc(C)c3cc(NC(=O)COc4cccc(C)c4)ccc3n2)CC1 | 5.18 | –
CC[C@H](NC(=O)c1ccc(CC2CCN(Cc3ccc4c(c3)OCO4)CC2)cc1)c1ccc(C(=O)OC)cc1 | – | pKi [2]: ≥ 5.82
CCN1CCN(c2cc(C)c3cc(NC(=O)CCc4ccc(OC)cc4)ccc3n2)CC1 | 6.14 | –
Cc1cc(N2CCN(C)CC2)nc2ccc(NC(=O)CCC3CCCC3)cc12 | – | inhibition [3]: 11.6%
O=C(CCCN1CCC(O)(c2ccc(Cl)cc2)CC1)c1ccc(Cl)cc1 | – | Kb [4]: 0.009 µM
COc1ccc(CCC(=O)Nc2ccc3nc(N4CCN(C)CC4)cc(C)c3c2)cc1 | 6.60 | –
CCCCN(CCCC)c1ccc(CNC[C@H]2CC[C@H](N(C)C(=O)c3cccc4ccccc34)CC2)cc1 | – | Kb [4]: 0.284 µM
CN(C)CC1CCc2cc(NC(=O)c3ccc(-c4ccc(F)cc4)cc3)ccc2C1 (stereo not given) | 8.26 | –
CCN1CCN(c2cc(C)c3cc(NC(=O)C(C)Oc4ccc(Cl)cc4Cl)ccc3n2)CC1 (stereo not given) | 6.64 | –
COc1cc(N2CCN(C[C@H]3C[C@@H]3c3ccccc3)CC2)ccc1Br | – | pKi [2]: > 6.00
O=C(CNC(=O)OCc1ccccc1)NCC(CCCN1CCC(c2ccccc2)CC1)(c1ccccc1)c1ccccc1 | 8.30 | –
CCN1CCN(c2cc(C)c3cc(NC(=O)CSc4ccncc4)ccc3n2)CC1 | 5.09 | –
Cc1cc(N2CCN(C)CC2)nc2ccc(NC(=O)C(C)Oc3ccc(Cl)cc3Cl)cc12 (stereo not given) | 6.10 | –
O=C1c2cc(OCCC3CCN(Cc4ccc(C5=NCCN5)cc4)CC3)ccc2CCCN1Cc1ccccc1 | 6.52 | –
CC(=O)N[C@@H]1CCN(CCCCN(C(=O)Nc2ccc(F)c(Cl)c2)c2ccc(-c3cccc(C#N)c3)cc2)C1 | – | pKi [2]: > 7.00
